Measured values as given in article PMC5450914 (Bioorganic & medicinal chemistry, 2017).

Key:
Recombinant GGDPS = target: T1, Recombinant GGDPS (Homo sapiens, UniProt O95749); experiment: GGDPS enzyme assay; format: biochemical
T1 sequence (O95749 1-300): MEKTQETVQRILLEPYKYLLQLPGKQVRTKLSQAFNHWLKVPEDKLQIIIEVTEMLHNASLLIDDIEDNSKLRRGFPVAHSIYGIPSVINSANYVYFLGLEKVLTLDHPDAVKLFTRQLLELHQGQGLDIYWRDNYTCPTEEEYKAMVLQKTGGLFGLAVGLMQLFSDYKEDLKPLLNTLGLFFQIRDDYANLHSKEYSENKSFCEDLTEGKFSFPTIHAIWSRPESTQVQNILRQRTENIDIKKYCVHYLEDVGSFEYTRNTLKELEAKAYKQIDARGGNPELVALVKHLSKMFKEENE

RPMI-8226 cells = experiment: Disruption of protein geranylgeranylation in myeloma cells; format: cell-based; conditions: 48 hours
How it was run: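 RPMI-8226 myeloma cells exposed 48 h to varying test compound concentrations, with lovastatin 10 μM as comparator. Rap1a: RIPA whole-cell lysate, antibody recognising only unmodified protein, β-tubulin loading control. Rab6: Triton X-114 detergent (membrane) fraction, calnexin loading control, densitometry normalised to calnexin and to untreated cells. Equal BCA-quantified protein resolved by SDS-PAGE, transferred to PVDF, detected with HRP secondary and ECL.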

potency relative to geranyl 1 (GGDPS inhibitory activity) (Recombinant GGDPS; compared with previously reported compound 1) | fold less potent than homogeranyl 4 (GGDPS inhibitory activity) (Recombinant GGDPS; compared with previously reported compound 4) | Compound | lowest concentration at which disruption of protein geranylgeranylation was seen (RPMI-8226 cells)
six-fold more potent | 15 fold | CC(C)=CCC/C(C)=C/CCCn1cc(CC(P(=O)([O-])[O-])P(=O)([O-])[O-])nn1.[Na+].[Na+].[Na+].[Na+] [17b, Sodium (4E)–(2–(1–(5,9–dimethyldeca–4,8–dienyl)–1H–1,2,3–triazol–4–yl)ethane–1,1–diyl)bis(phosphonate)] | 
 |  | CC(C)=CCC/C(C)=C\CCCn1cc(CC(P(=O)([O-])[O-])P(=O)([O-])[O-])nn1.[Na+].[Na+].[Na+].[Na+] [17c, Sodium (4Z)–(2–(1–(5,9–dimethyldeca–4,8–dienyl)–1H–1,2,3–triazol–4–yl)ethane–1,1–diyl)bis(phosphonate)] | 0.5 µM
